According to ChEMBL document CHEMBL2016555, “4-Methoxy-N-[2-(trifluoromethyl)biphenyl-4-ylcarbamoyl]nicotinamide: A Potent and Selective Agonist of S1P1” (ACS Med Chem Lett, 2011):
pEC50, pIC50: −log10 of the molar value.

Legend:
[1] = test system: Rattus norvegicus; experiment: Toxicity in Sprague-Dawley rat assessed as clinical signs at 50 mg/kg, po administered qd for 4 days; format: organism-based; design: dose 50 mg/kg, route oral; conditions: in vivo, 96 h
Outline: (§1)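 Male Sprague-Dawley rats, N = 3/group, dosed orally once daily for 4 days at 50 or 200 mg/kg. Endpoints were mortality, clinical signs, body weight, and clinical chemistry including total bilirubin and cholesterol.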

[2] = test system: Rattus norvegicus; experiment: Toxicity in Sprague-Dawley rat assessed as adverse clinical signs at 200 mg/kg, po administered qd for 4 days; format: organism-based; design: dose 200 mg/kg, route oral; conditions: in vivo, 96 h; outline: as §1
[3] = Bioavailability in Sprague-Dawley rat at 3 mg/kg, po and 1 mg/kg, iv; format: ADME, organism-based; conditions: in vivo
[4] = Plasma protein binding in Sprague-Dawley rat in vitro by ultracentrifugation; conditions: read-out: PPB (converted)
[5] = test system: Rattus norvegicus; experiment: Toxicity in Sprague-Dawley rat assessed as mortality at 200 mg/kg, po administered qd for 4 days; format: organism-based; design: dose 200 mg/kg, route oral; conditions: in vivo, 96 h; outline: as §1
[6] = Half life in Sprague-Dawley rat at 1 mg/kg, iv; format: ADME, organism-based; design: dose 1 mg/kg, route intravenous; conditions: in vivo
[7] = target: Sphingosine 1-phosphate receptor 2 (Homo sapiens, UniProt O95136); experiment: Agonist activity at human S1P2 expressed in CHO-K1 cells coexpressing Gq/i5 assessed as intracellular calcium release by fluorimetry; format: functional, cell-based
Outline: (§2)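 CHO-K1 cells expressing the human S1P receptor subtype plus chimeric Gq/i5; Ca2+ mobilization measured; efficacy relative to S1P at 0.20 μM; compounds not reaching >10% of control activity reported as > highest concentration tested.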

[8] = Clearance in Sprague-Dawley rat at 1 mg/kg, iv; format: ADME, organism-based; design: dose 1 mg/kg, route intravenous; conditions: in vivo
[9] = test system: Rattus norvegicus; experiment: Immunosuppressive activity in po dosed Lewis rat assessed as change in peripheral lymphocyte count after 24 hrs relative to vehicle treated control; format: functional, organism-based
Outline: (§3)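 Female Lewis rats dosed orally once at 0.30, 1.0 or 3.0 mg/kg (N = 5; 3.0 mg/kg group N = 3) in 20% HPBCD, 1% HPMC, 1% pluronic F68, pH 2.1 with MSA; blood lymphocytes and plasma concentration at 24 h; ANOVA/Dunnett's vs vehicle.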

[10] = target: T1, PXR (NR1I2) (Homo sapiens, UniProt O75469); experiment: Induction of human PXR at 10 uM relative to control; conditions: read-out: Activity
T1 sequence (O75469 whole entry): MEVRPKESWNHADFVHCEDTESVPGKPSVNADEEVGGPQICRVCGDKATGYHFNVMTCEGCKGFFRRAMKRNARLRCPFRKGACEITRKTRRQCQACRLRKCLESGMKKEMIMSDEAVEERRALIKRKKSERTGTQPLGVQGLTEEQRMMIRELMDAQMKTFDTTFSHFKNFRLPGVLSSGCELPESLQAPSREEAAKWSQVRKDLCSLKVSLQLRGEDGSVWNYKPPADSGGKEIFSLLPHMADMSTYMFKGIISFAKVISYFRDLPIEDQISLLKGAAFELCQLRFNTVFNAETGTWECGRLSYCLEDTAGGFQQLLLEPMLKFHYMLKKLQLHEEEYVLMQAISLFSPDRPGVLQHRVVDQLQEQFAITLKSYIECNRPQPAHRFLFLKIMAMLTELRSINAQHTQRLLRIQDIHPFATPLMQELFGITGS

[11] = Intrinsic clearance in rat liver microsomes after 30 mins; format: ADME, Microsome; conditions: read-out: CLH
[12] = Plasma concentration in Lewis rat at 0.3 mg/kg, po at 24 hrs; format: ADME, organism-based; design: dose 0.3 mg/kg, route oral; outline: as §3
[13] = target: Voltage-gated inwardly rectifying potassium channel KCNH2 (Homo sapiens, UniProt Q12809); experiment: Inhibition of human ERG
[14] = test system: Rattus norvegicus; experiment: AUC (0 to 48 hrs) in Sprague-Dawley rat at 100 mg/kg, po; format: ADME, organism-based, Plasma; design: time < 48 hr, dose 100 mg/kg, route oral; conditions: in vivo
[15] = target: T2, Sphingosine 1-phosphate receptor 4 (Homo sapiens, UniProt O95977); experiment: Agonist activity at human S1P4 expressed in CHO-K1 cells coexpressing Gq/i5 assessed as calcium mobilization-induced bioluminescence change after measured for 90 secs by fluorimetry; format: functional, cell-based
T2 sequence (O95977 whole entry): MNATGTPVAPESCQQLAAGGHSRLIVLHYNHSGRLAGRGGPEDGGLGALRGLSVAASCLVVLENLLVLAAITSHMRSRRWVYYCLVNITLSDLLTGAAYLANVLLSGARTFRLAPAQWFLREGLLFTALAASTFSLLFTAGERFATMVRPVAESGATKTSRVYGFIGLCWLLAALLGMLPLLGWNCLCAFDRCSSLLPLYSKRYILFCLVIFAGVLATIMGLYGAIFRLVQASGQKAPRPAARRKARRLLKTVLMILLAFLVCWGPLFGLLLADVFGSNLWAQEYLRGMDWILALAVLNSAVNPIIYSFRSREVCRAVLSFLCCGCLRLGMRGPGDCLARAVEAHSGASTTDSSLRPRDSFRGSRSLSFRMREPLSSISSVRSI

[16] = AUC (0 to 48 hrs) in Sprague-Dawley rat at 3 mg/kg, po; format: ADME, organism-based; design: time < 48 hr, dose 3 mg/kg, route oral; conditions: plasma
[17] = test system: Rattus norvegicus; experiment: Toxicity in Sprague-Dawley rat assessed as weight loss at 200 mg/kg, po administered qd for 4 days; format: organism-based; design: dose 200 mg/kg, route oral; conditions: in vivo, 96 h; outline: as §1
[18] = target: T3, Sphingosine 1-phosphate receptor 5 (Homo sapiens, UniProt Q9H228); experiment: Agonist activity at human S1P5 expressed in CHO-K1 cells coexpressing Gq/i5 assessed as calcium mobilization-induced bioluminescence change measured for 90 secs by fluorimetry; format: functional, cell-based; outline: as §2
[19] = target: T3, Sphingosine 1-phosphate receptor 5; experiment: Agonist activity at human S1P5 expressed in CHO-K1 cells coexpressing Gq/i5 assessed as calcium mobilization-induced bioluminescence change measured for 90 secs by fluorimetry relative to S1P; format: functional, cell-based; outline: as §2
[20] = test system: Rattus norvegicus; experiment: Toxicity in Sprague-Dawley rat assessed as mortality at 50 mg/kg, po administered qd for 4 days; format: organism-based; design: dose 50 mg/kg, route oral; conditions: in vivo, 96 h; outline: as §1
[21] = AUC (0 to 48 hrs) in Sprague-Dawley rat at 1 mg/kg, iv; format: ADME, organism-based; design: time < 48 hr, dose 1 mg/kg, route intravenous; conditions: plasma
[22] = target: Sphingosine 1-phosphate receptor 3 (Homo sapiens, UniProt Q99500); experiment: Agonist activity at human S1P3 expressed in CHO-K1 cells coexpressing Gq/i5 assessed as intracellular calcium release by fluorimetry; format: functional, cell-based; outline: as §2
[23] = test system: Rattus norvegicus; experiment: Toxicity in Sprague-Dawley rat assessed as increase in bilirubin level at 200 mg/kg, po administered qd for 4 days; format: organism-based; design: dose 200 mg/kg, route oral; conditions: in vivo, 96 h; outline: as §1
[24] = test system: Rattus norvegicus; experiment: Toxicity in Sprague-Dawley rat assessed as increase in bilirubin level at 50 mg/kg, po administered qd for 4 days; format: organism-based; design: dose 50 mg/kg, route oral; conditions: in vivo, 96 h; outline: as §1
[25] = target: Cytochrome P450 2D6 (Homo sapiens, UniProt P10635); experiment: Inhibition of human CYP2D6; format: ADME
[26] = target: Sphingosine 1-phosphate receptor 1 (Homo sapiens, UniProt P21453); experiment: Agonist activity at human S1P1 expressed in U2OS cells coexpressing eGFP assessed as receptor internalization after 1 hr by microscopic analysis relative to 1-(4-(6-benzylbenzofuran-2-yl)-3-fluorobenzyl)azetidine-3-carboxylic acid; format: functional, cell-based
Outline: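 Human S1P1–eGFP fusion protein expressed in U2OS cells; agonism read as receptor internalization; EC50 derived, efficacy expressed relative to 1-(4-(6-benzylbenzofuran-2-yl)-3-fluorobenzyl)azetidine-3-carboxylic acid at 1.0 μM.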

[27] = Plasma concentration in Lewis rat at 3 mg/kg, po at 24 hrs; format: ADME, organism-based; design: dose 3 mg/kg, route oral; outline: as §3
[28] = test system: Rattus norvegicus; experiment: Toxicity in Sprague-Dawley rat assessed as weight loss at 50 mg/kg, po administered qd for 4 days; format: organism-based; design: dose 50 mg/kg, route oral; conditions: in vivo, 96 h; outline: as §1
[29] = test system: Rattus norvegicus; experiment: Immunosuppressive activity in Lewis rat assessed as change in peripheral lymphocyte count at 1 mg/kg, po after 24 hrs relative to vehicle treated control; format: functional
Outline: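 Female Lewis rats (N = 5/group) given one oral dose of 1 mg/kg (20% captisol, 1% HPMC, 1% pluronic F68, pH 2.1 with MSA); blood lymphocyte count and total plasma compound measured at 24 h; POC vs vehicle, ANOVA/Dunnett's test.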

[30] = test system: Rattus norvegicus; experiment: Immunosuppressive activity in po dosed Lewis rat assessed as change in peripheral lymphocyte count at 3 mg/kg, po after 24 hrs relative to vehicle treated control; format: functional; outline: as §3
[31] = test system: Rattus norvegicus; experiment: Toxicity in Sprague-Dawley rat assessed as increase in cholesterol level at 200 mg/kg, po administered qd for 4 days; format: organism-based; design: dose 200 mg/kg, route oral; conditions: in vivo, 96 h; outline: as §1
[32] = Volume of distribution at steady state in Sprague-Dawley rat at 1 mg/kg, iv; format: ADME, organism-based; design: dose 1 mg/kg, route intravenous; conditions: in vivo, read-out: Vdss

T3 sequence (Q9H228 whole entry): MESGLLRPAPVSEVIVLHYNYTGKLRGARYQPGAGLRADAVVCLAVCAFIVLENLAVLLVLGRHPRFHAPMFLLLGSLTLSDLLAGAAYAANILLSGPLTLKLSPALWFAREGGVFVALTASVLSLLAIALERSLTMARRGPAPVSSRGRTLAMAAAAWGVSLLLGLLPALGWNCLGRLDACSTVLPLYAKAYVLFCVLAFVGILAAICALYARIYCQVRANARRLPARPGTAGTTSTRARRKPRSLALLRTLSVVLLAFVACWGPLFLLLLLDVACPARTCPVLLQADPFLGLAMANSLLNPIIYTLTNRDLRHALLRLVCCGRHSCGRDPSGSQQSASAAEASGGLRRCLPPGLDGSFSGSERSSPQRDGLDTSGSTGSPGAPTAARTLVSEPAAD
Sequence of Sphingosine 1-phosphate receptor 1 (P21453 whole entry, the tested form may be a part): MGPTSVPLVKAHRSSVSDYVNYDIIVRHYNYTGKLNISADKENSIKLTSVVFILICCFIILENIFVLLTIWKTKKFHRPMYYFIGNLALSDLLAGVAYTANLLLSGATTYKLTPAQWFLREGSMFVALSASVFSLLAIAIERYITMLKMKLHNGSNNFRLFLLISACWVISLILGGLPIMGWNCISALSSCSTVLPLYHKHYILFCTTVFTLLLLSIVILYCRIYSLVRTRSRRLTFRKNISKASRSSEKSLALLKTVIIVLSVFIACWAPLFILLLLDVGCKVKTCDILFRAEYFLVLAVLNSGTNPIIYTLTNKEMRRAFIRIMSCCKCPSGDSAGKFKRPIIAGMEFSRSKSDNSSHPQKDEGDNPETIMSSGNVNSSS
Sequence of Voltage-gated inwardly rectifying potassium channel KCNH2 (Q12809 whole entry): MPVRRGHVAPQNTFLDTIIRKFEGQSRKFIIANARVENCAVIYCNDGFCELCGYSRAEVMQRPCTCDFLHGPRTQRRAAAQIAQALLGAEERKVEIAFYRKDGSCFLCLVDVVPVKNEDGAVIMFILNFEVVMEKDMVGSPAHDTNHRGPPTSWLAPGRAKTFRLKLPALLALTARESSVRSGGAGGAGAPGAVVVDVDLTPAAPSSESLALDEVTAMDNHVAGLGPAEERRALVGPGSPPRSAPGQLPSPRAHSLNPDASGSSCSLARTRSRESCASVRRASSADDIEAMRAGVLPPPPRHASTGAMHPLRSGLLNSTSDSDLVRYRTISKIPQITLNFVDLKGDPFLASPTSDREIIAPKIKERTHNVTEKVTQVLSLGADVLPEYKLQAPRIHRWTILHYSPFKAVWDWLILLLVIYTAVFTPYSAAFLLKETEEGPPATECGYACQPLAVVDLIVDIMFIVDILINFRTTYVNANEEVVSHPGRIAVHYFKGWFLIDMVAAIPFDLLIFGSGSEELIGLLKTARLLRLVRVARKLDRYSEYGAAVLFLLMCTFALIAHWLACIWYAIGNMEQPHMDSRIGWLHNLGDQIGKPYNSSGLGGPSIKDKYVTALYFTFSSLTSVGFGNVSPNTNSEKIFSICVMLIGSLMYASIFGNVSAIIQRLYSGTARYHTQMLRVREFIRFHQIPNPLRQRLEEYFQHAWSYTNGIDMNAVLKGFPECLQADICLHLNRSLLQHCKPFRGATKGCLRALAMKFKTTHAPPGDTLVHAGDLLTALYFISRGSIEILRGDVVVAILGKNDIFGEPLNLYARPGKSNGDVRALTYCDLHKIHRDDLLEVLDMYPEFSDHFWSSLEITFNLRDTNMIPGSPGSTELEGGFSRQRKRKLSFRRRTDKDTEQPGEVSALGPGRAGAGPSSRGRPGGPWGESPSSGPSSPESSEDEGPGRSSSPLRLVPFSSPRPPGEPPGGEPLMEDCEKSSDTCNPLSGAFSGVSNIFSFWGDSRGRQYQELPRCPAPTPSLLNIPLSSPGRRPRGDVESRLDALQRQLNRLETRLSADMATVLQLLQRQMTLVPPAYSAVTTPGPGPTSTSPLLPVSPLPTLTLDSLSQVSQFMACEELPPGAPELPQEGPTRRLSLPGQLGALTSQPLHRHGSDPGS
Sequence of Sphingosine 1-phosphate receptor 2 (O95136 whole entry): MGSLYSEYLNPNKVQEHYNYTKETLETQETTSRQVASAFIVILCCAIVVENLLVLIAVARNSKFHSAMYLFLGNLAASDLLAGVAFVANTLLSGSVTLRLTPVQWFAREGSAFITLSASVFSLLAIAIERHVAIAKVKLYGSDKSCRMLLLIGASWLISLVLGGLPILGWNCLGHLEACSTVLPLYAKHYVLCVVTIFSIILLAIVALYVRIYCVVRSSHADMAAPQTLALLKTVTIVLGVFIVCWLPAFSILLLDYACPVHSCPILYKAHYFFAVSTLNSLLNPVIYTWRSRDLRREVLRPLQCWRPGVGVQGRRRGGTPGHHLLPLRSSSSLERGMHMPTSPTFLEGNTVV
Sequence of Cytochrome P450 2D6 (P10635 whole entry): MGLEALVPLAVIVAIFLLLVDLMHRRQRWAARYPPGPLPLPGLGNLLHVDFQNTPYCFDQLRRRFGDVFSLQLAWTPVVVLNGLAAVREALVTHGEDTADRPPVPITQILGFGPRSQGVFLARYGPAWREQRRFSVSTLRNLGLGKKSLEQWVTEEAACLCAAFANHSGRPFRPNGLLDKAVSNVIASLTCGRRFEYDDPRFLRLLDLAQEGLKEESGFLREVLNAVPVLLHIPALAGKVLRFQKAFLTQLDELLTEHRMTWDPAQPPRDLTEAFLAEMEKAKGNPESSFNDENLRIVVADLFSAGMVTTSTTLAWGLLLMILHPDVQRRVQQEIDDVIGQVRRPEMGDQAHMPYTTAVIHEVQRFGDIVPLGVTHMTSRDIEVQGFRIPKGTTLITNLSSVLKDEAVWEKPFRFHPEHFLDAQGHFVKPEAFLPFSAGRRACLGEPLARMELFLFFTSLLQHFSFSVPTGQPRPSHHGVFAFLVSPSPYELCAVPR
Sequence of Sphingosine 1-phosphate receptor 3 (Q99500 whole entry): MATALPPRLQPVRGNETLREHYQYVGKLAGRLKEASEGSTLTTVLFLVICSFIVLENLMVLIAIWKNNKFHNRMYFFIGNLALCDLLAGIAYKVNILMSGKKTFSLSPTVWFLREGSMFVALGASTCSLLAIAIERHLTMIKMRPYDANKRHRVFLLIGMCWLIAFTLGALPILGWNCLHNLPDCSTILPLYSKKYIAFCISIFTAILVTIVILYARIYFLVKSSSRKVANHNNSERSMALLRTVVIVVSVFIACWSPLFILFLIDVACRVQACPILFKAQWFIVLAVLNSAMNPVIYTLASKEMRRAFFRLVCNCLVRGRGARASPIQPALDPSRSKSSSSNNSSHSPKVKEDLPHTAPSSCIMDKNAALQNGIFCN

**Q.** Which Activity [1] does the source give for COc1ccncc1C(=O)NC(=O)Nc1ccc(-c2ccccc2)c(C(F)(F)F)c1 here?
**A.** Non-toxic

**Q.** What about the Activity [2] of the same molecule?
**A.** Non-toxic

**Q.** And the bioavailability [3]?
**A.** 140%

**Q.** What about the fraction unbound [4] of the same molecule?
**A.** 0.05

**Q.** What about the Activity [5] of the same molecule?
**A.** Non-toxic

**Q.** What about the half-life [6] of the same molecule?
**A.** 19 h

**Q.** And the pEC50 [7]?
**A.** < 4.60

**Q.** What about the clearance [8] of the same molecule?
**A.** 4.17 mL/min/kg

**Q.** What about the Activity [9] of the same molecule?
**A.** Dose-dependent effect

**Q.** What about the activity at 10 µM [10] of the same molecule?
**A.** 3.7%

**Q.** And the microsomal CLint [11]?
**A.** < 14 µL/min/mg

**Q.** And the concentration at 24 h [12]?
**A.** 17 ng/mL

**Q.** What about the pIC50 [13] of the same molecule?
**A.** < 5.00

**Q.** What about the AUC [14] of the same molecule?
**A.** 350000 ng·h/mL

**Q.** What about the pEC50 [15] of the same molecule?
**A.** < 4.30

**Q.** What about the AUC(0-t) at 48 h [16] of the same molecule?
**A.** 13000 ng·h/mL

**Q.** And the Activity [17]?
**A.** Non-toxic

**Q.** And the pEC50 [18]?
**A.** 5.37

**Q.** What about the Efficacy [19] of the same molecule?
**A.** 58%

**Q.** And the Activity [20]?
**A.** Non-toxic

**Q.** What about the AUC(0-t) at 48 h [21] of the same molecule?
**A.** 3400 ng·h/mL

**Q.** What about the pEC50 [22] of the same molecule?
**A.** < 4.60

**Q.** What about the Activity [23] of the same molecule?
**A.** Toxic

**Q.** What about the Activity [24] of the same molecule?
**A.** Toxic

**Q.** What about the pIC50 [25] of the same molecule?
**A.** < 4.52

**Q.** What about the Efficacy [26] of the same molecule?
**A.** 96%

**Q.** And the concentration at 24 h [27]?
**A.** 160 ng/mL

**Q.** What about the Activity [28] of the same molecule?
**A.** Non-toxic

**Q.** What about the Activity [29] of the same molecule?
**A.** -67%

**Q.** And the Activity [30]?
**A.** 81%

**Q.** What about the Activity [31] of the same molecule?
**A.** Toxic

**Q.** And the Vd [32]?
**A.** 6.3 L/kg
